Experimental data from different studies.
Compare with care: the assays were run in different laboratories.
Target: MAP kinase-interacting serine/threonine-protein kinase 2 (MKNK2, Homo sapiens, UniProt Q9HBH9)

Compound | observed | mode | technique | concentration | quantity | result
CC/C(=N\NC(=O)NCc1cccc(O)c1)c1ccc(O)c(C)c1O | enzyme activity | inhibitor |  | 0.1 µM | inhibition | -2.9%
CC(=O)N1CCC(c2ccc(C(=O)NC3=NCCN3)cc2C(F)(F)F)CC1 | cell-free assay |  | competition with immobilised ligand | 1 µM | remaining binding | 100%
COc1cc2c(Nc3ccc(Br)cc3F)ncnc2cc1OCC1CCN(C)CC1 | cell-free assay |  |  | 0.5 µM | remaining signal | 86.9%
COc1cc(Nc2cnc(C#N)c(O[C@H](C)CN(C)C)n2)ncc1-c1cnn(C)c1 | enzyme activity | inhibitor | radiometric | 10 µM | remaining activity | 112%
CCN(CC)c1ccc(C2=NNC(=O)CC2C)cc1[N+](=O)[O-] (centres unmarked) | enzyme activity | inhibitor |  | 10 µM | remaining activity | 25%
COc1cc(Cl)c(C(=O)N[C@@H](CN[C@H]2CC[C@@H](N)CC2)Cc2ccc(C#N)cc2)cc1-c1ccc(CN[C@H](C)c2ccc(C)cc2)o1 | enzyme activity | inhibitor |  | 1 µM | remaining activity | 102%
CC1=C(C#N)[C@@H](c2ccc3[nH]nc(C)c3c2)C(C#N)=C(c2ccc(Cl)cc2)N1 | cell-free assay |  | competition with immobilised ligand | 1 µM | remaining binding | 90.6%
CNC(=O)c1cc(Oc2ccc(NC(=O)Nc3ccc(Cl)c(C(F)(F)F)c3)cc2)ccn1 | enzyme activity | inhibitor |  | 10 µM | inhibition | 90%
O=C(N[C@H]1CCCCC/C=C\C2C[C@@]2(C(=O)O)NC(=O)[C@@H]2C[C@@H](Oc3ccncc3)CN2C1=O)OC1CCCC1 (some centres unmarked) | binding |  | competition with immobilised ligand | 1 µM | remaining binding | 75%
COc1cc2c(N3CCN(C(=O)Nc4ccc(OC(C)C)cc4)CC3)ncnc2cc1OCCCN1CCCCC1 | cell-free assay |  |  | 0.5 µM | remaining signal | 99%
Cn1c(=O)n(-c2ccc(C(C)(C)C#N)cc2)c2c3cc(-c4cnc5ccccc5c4)ccc3ncc21 | enzyme activity | inhibitor |  | 10 µM | remaining activity | 94%
Clc1ccc(Nc2nnc(Cc3ccncc3)c3ccccc23)cc1 | cell-free assay |  |  | 0.5 µM | remaining signal | 101%
Cc1ccc(Nc2nccc(N(C)c3ccc4c(C)n(C)nc4c3)n2)cc1S(N)(=O)=O | enzyme activity | inhibitor |  | 10 µM | inhibition | 9%
FC(F)(F)Oc1cccc(-c2cnc3ccc(-c4ccncc4)nn23)c1 | enzyme activity | inhibitor | radiometric | 1 µM | activity vs control | 66%
N#CCCc1ccc2c(c1)-c1[nH]c3ccc([N+](=O)[O-])cc3c1CC(=O)N2 | cell-free assay |  |  | 0.5 µM | remaining signal | 87.7%
CC(=O)C1=C(C)N(c2cccc(C(F)(F)F)c2)C(=O)N[C@@H]1c1ccc(C#N)nc1 | cell-free assay |  | competition with immobilised ligand | 1 µM | remaining binding | 84.8%

Compound | observed | mode | technique | concentration | quantity | result
Cc1sc(C(=O)NC2COC2)cc1-n1cc(NC(=O)Nc2c(F)cccc2Cl)cn1 | enzyme activity | inhibitor |  | 10 µM | remaining activity | 83.4%
Cc1ncc(C(=O)Nc2ccc(CN3CCN(C)CC3)c(C(F)(F)F)c2)cc1C#Cc1cnc2cccnn12 | enzyme activity | inhibitor |  | 0.123 µM | inhibition | 51%
CN([C@@H]1CCc2c(CC(=O)O)c3ccccc3n2C1)S(=O)(=O)c1ccc(F)cc1 | cell-free assay |  | competition with immobilised ligand | 1 µM | remaining binding | 100%
Cc1cnc(NC2CCOCC2)nc1-n1cnc(C(=O)NC(CN)c2cc(F)cc(Cl)c2)c1 (centres unmarked) | enzyme activity | inhibitor | radiometric | 1 µM | remaining activity | 25%
CC(C)(C)c1nc2c(s1)c1nc(N)ncc1c1ccc(NS(=O)(=O)c3c(F)cccc3F)c(F)c12 | enzyme activity | inhibitor | radiometric | 1 µM | remaining activity | 98%
Cn1nc(C(=O)NCc2ccc(C(=O)O)cc2)cc1-c1ccc2[nH]ccc2c1 | cell-free assay |  | competition with immobilised ligand | 0.1 µM | remaining binding | 96%
CS(=O)(=O)Nc1cccc(-c2csc(NC(=O)CSc3nc4nccnc4c(=O)n3CCc3ccccc3)n2)c1 | enzyme activity | inhibitor |  | 10 µM | inhibition | -10%
CC(C)(C)C(=O)c1sc(NC2CCCCC2)nc1N | enzyme activity | inhibitor |  | 10 µM | remaining activity | 96%
CC(C)(O)[C@H]1CC[C@H](Nc2ccc3ncc(-c4cccc(C(F)(F)F)c4)n3n2)CC1 | enzyme activity | inhibitor |  | 1 µM | remaining activity | 66.5%
CSc1cccnc1N1CCN(Cc2nc3ccccc3[nH]2)CC1 | cell-free assay |  | competition with immobilised ligand | 1 µM | remaining binding | 75%
Cc1ccc(C(=O)Nc2ccc(CN3CCN(C)CC3)c(C(F)(F)F)c2)cc1C#Cc1cnc2cccnn12 | enzyme activity | inhibitor |  | 23.5 nM | remaining activity | 33%
CSc1nc(C)c(-c2ccnc(Nc3ccc(N4CCOCC4)cc3)c2)[nH]1 | enzyme activity | inhibitor |  | 10 µM | inhibition | 94.9%
CN1CC(Oc2cnc(C#N)cc2-c2ccn3nc(NC(=O)C4CC4)cc3c2)C1 | enzyme activity | inhibitor |  | 1 µM | inhibition | 5%
CS(=O)(=O)N1CCCC(NC(=O)[C@H](CCC2CCCCC2)NC(=O)c2ccc(CNC(=O)c3cnc4ccccn34)cc2)C1 (some centres unmarked) | cell-free assay |  | competition with immobilised ligand | 0.1 µM | remaining binding | 84%
Oc1cccc(-c2nc(N3CCOCC3)c3oc4ncccc4c3n2)c1 | enzyme activity | inhibitor |  | 10 µM | remaining activity | 90%
CCN(CC)CCNC(=O)c1c(C)[nH]c(/C=C2\C(=O)Nc3ccc(F)cc32)c1C | enzyme activity | inhibitor |  | 0.3 µM | inhibition | -18%
